Assay results reported in article PMC7826402 (Proceedings of the National Academy of Sciences of the …, 2021).

Key:
[1] = tested on: CXCR4-mediated HIV-1 infection; assay: CXCR4-tropic HIV-1 NL4-3 infection of GHOST-CXCR4 cells; format: cell-based, HIV-1 in human osteosarcoma (GHOST) cells; details: GHOST-CXCR4, HIV-1 NL4-3; three experiments
CXCR4 [2] = details: cited from earlier work
GPR15 [3] = assay: GPR15 cell surface down-modulation in GHOST-GPR15 and CEM-M7 cells; format: cell-based, human
CXCR4 [4] = assay: CXCR4 surface expression on PBMCs; format: cell-based, human; details: 10 µM, 1 h at 37°C; FACS; n = 3 donors
GPR15 [5] = assay: GPR15 surface expression on PBMCs; format: cell-based, human; details: 10 µM, 1 h at 37°C; FACS; n = 3 donors
GPR15 [6] = assay: Calcium release in GPR15-expressing CHO cells; format: cell-based; details: CHO cells with human GPR15 and Gα16; aequorin; quadruplicate
[7] = tested on: GPR15-mediated SIVmac239 infection; assay: Inhibition of GPR15-mediated SIVmac239 infection of GHOST-GPR15 cells; format: cell-based, SIVmac239 in human osteosarcoma (GHOST) cells
Summary of the method: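 GHOST-GPR15 cells were seeded, cultured overnight and treated with test peptide for 2 h at 37 °C. They were then infected with SIVmac239 carrying Firefly luciferase in place of nef. Three days post-infection, cells were lysed and luciferase activity (RLU) was measured. Runs were at least in triplicate (mean ± SEM), and IC₅₀ was derived from increasing peptide concentrations.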

CCR5 = details: cited from earlier work

c1cc(CN2CCCNCCNCCCNCC2)ccc1CN1CCCNCCNCCCNCC1 [AMD3100, reference compound]
inhibition of CXCR4-mediated HIV-1 infection [1]: in contrast to the small molecule inhibitor AMD3100, neither CysC95-146 nor GPR15L inhibited | antagonism of chemokine signaling via CXCR4 (CXCR4 [2]): antagonize chemokine signaling via these GPCRs

CXCL-12/SDF-1: chemokine ligand of CXCR4
inhibition of CXCR4-mediated HIV-1 infection by chemokine ligand (CXCR4 [2]): inhibit CCR5- or CXCR4-mediated HIV-1 infection, respectively

GPR15L: agonistic chemokine ligand of GPR15 (KRRPAKAWSGRRTRLCCHRVPSPNSTNLKGHHVRLCKPCKLEPEPRLWVVPGALPQV; UniProt Q6UWK7 25-81, looked up)
GPR15 cell surface expression (GPR15 [3]; GHOST-GPR15 and CEM-M7 cells, 30 min at 37°C or 4°C, flow cytometry): induced down-regulation of GPR15 from the surface of GHOST-GPR15 and CEM-M7 cells | GPR15 receptor internalization on ice (GPR15 [3]; cells kept on ice (4°C)): strongly reduced | CXCR4 surface expression on PBMCs (CXCR4 [4]): induced significant down-modulation of CXCR4 | inhibition of CXCR4-mediated HIV-1 infection [1]: neither CysC95-146 nor GPR15L inhibited CXCR4-mediated HIV-1 infection | reduction of GPR15 cell surface expression on PBMCs (GPR15 [5]): ~40% | calcium release (GPR15 signaling) (GPR15 [6]): GPR15 signaling was confirmed | effect of GPR15L on antiviral activity of CysC95-146 ([7]; GHOST-GPR15 treated with CysC95-146 in presence or absence of GPR15L, SIVmac239 luciferase reporter): did not enhance the antiviral activity of CysC95-146 | inhibitory effect on HIV and SIV entry ([7]; overall statement (Discussion)): little if any inhibitory effect on HIV and SIV entry

Maraviroc [reference compound]
antagonism of chemokine signaling via CCR5 (CCR5): antagonize chemokine signaling via these GPCRs

B1: cystatin C: small (13 kDa) basic protein; human Cystatin C protein (purified, from human urine) (protein, UniProt P01034 27-146, looked up)
Cystatin-C: SSPGKPPRLVGGPMDASVEEEGVRRALDFAVGEYNKASNDMYHSRALQVVRARKQIVAGVNYFLDVELGRTTCTKTQPNLDNCPFHDQPHLKRKAFCSFQIYAVPWQGTMTLSKSTCQDA
inhibition of GPR15-mediated SIVmac239 infection (in words) ([7]; GHOST-GPR15 cells, SIVmac239 F-Luc, peptide preincubation 1 – 2 h 37 °C, 3 dpi): little inhibitory effect

B2: CCL5/RANTES: chemokine ligand of CCR5 (protein, UniProt P13501 24-91, looked up)
C-C motif chemokine 5: SPYSSDTTPCCFAYIARPLPRAHIKEYFYTSGKCSNPAVVFVTRKNRQVCANPEKKWVREYINSLEMS
inhibition of CCR5-mediated HIV-1 infection by chemokine ligand (CCR5): inhibit CCR5- or CXCR4-mediated HIV-1 infection, respectively
